{"source": "paper PMC6885571", "about": "(International Journal of Nanomedicine, 2019)", "key": {"[1]": {"test_system": "nasal mucosa", "test": "Test for nasal toxicity of NEs", "format": "in vivo, Wistar rats", "conditions": "rats, intranasal, 14 consecutive days; mucosa on days 1, 7, 14", "outline": "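Male Wistar rats (200 g), four groups of three, dosed intranasally. Groups: saline (negative control), 1% sodium deoxycholate in 50 µL saline (positive control), or one of two nanoemulsions for 14 consecutive days. Nasal mucosa collected after sacrifice on days 1, 7 and 14, fixed 24 h in 10% buffered formalin, dehydrated in ethanol, cleared in xylene and paraffin-embedded. Sections stained with H&E and examined by light microscopy.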"}, "[2]": {"test": "Pharmacokinetic study after intranasal administration", "format": "in vivo, Wistar rats", "conditions": "rats", "outline": "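Wistar rats (200±20 g) anaesthetised with 10% chloral hydrate received 50 µL of formulation through a PE 10 tube inserted 1 cm into the nostril. Orbital blood and tissues taken at 0.083–24 h (11 points). Plasma or tissue homogenate alkalised with 2 mol/L NaOH, extracted with 2 mL ethyl acetate, dried under nitrogen, redissolved in methanol and assayed by HPLC. Parameters calculated by software; mean±SD, n=6.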"}, "[3]": {"test": "In vitro drug release, dialysis bag in phosphate buffer pH 6.8", "format": "physicochemical", "conditions": "at 24 h; phosphate buffer pH 6.8, 37 °C", "outline": "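Dialysis bag (12–14 kDa cut-off), pre-soaked overnight in medium, held 1 mL of freshly prepared nanoemulsion (5 mg/mL drug). Bag placed in 100 mL phosphate buffer pH 6.8 at 37 °C, shaken at 50 rpm. At set times 4 mL was withdrawn and replaced with fresh medium. HupA measured by HPLC (C18, methanol–water 43:57, 308 nm), plotted as cumulative % released versus time. Drug suspension run under the same sink conditions.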"}, "[4]": {"test": "Saturation solubility of HupA in oils, surfactants and co-surfactants", "format": "physicochemical", "conditions": "thermodynamic from solid", "outline": "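Excess HupA added to 0.2 mL vehicle, vortexed 10 min, then kept 24 h at 37±0.5 °C in a shaking water bath. Mixture centrifuged at 6000 rpm for 10 min and supernatant filtered (0.45 µm). 0.1 mL diluted in methanol and dissolved drug quantified by HPLC.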"}, "[5]": {"test_system": "hCMEC/D3 cells", "test": "Cellular uptake and transporter/endocytosis inhibition assay", "format": "cell-based, human", "conditions": "30 min pre-incubation with inhibitor", "outline": "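hCMEC/D3 cells grown to 90% confluence, then pre-incubated 30 min at 37 °C, 5% CO2 with one inhibitor: verapamil 10 µM, MK571 10 µM, ko143 1 µM, […], aprotinin 200 µg/mL, colchicine 2.5 µM or […]. Nanoemulsion or HupA solution added for 1 h. Cells washed with ice-cold PBS, lysed in 1% Triton X-100, dichloromethane-extracted and analysed by HPLC; mean±SD, n=3.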"}}}
{"compound": "C[C@H](CCC(=O)[O-])[C@H]1CC[C@H]2[C@@H]3CC[C@@H]4C[C@H](O)CC[C@]4(C)[C@H]3C[C@H](O)[C@]12C.[Na+]", "note": "[1% deoxycholic acid sodium solution, deoxycholic acid sodium]", "values": [{"measurement": "nasal mucosa toxicity (histology)", "setting": "[1]", "result": "extensive damage to the nasal mucosa"}]}
{"compound": "C/C=C1\\[C@H]2C=C(C)C[C@]1(N)c1ccc(=O)[nH]c1C2", "note": "[HupA Solution]", "values": [{"measurement": "AUC(0-t)", "setting": "[2]; brain", "result": 21.507, "unit": "ng·h/mL"}, {"measurement": "AUC(0-∞)", "setting": "[2]; brain", "result": 23.765, "unit": "ng·h/mL"}, {"measurement": "Cmax", "setting": "[2]; brain", "result": 13.29, "unit": "ng/mL"}, {"measurement": "MRT(0-t)", "setting": "[2]; brain", "result": 1.255, "unit": "h"}, {"measurement": "MRT(0-∞)", "setting": "[2]; brain", "result": 1.674, "unit": "h"}, {"measurement": "T1/2", "setting": "[2]; brain", "result": 1.173, "unit": "h"}, {"measurement": "Tmax", "setting": "[2]; brain", "result": 0.25, "unit": "h"}, {"measurement": "AUC(0-t)", "setting": "[2]; plasma", "result": 51.188, "unit": "ng·h/mL"}, {"measurement": "AUC(0-∞)", "setting": "[2]; plasma", "result": 51.378, "unit": "ng·h/mL"}, {"measurement": "Cmax", "setting": "[2]; plasma", "result": 56.95, "unit": "ng/mL"}, {"measurement": "MRT(0-t)", "setting": "[2]; plasma", "result": 1.153, "unit": "h"}, {"measurement": "MRT(0-∞)", "setting": "[2]; plasma", "result": 1.439, "unit": "h"}, {"measurement": "T1/2", "setting": "[2]; plasma", "result": 0.769, "unit": "h"}, {"measurement": "Tmax", "setting": "[2]; plasma", "result": 0.25, "unit": "h"}, {"measurement": "drug released", "setting": "[3]", "result": 63, "unit": "%"}]}
{"compound": "C/C=C1\\[C@H]2C=C(C)C[C@]1(N)c1ccc(=O)[nH]c1C2", "note": "[HupA, Huperzine A]", "values": [{"measurement": "solubility at 24 h", "setting": "[4]; Capryol90, 37 °C, oil or lipid", "result": "38.33 ± 0.15", "unit": "mg/mL"}, {"measurement": "solubility at 24 h", "setting": "[4]; Cremophor EL, 37 °C", "result": "34.7 ± 0.09", "unit": "mg/mL"}, {"measurement": "solubility at 24 h", "setting": "[4]; Grape seed oil, 37 °C, oil or lipid", "result": "1.96 ± 0.01", "unit": "mg/mL"}, {"measurement": "solubility at 24 h", "setting": "[4]; L.A.S, 37 °C", "result": "34.96 ± 0.13", "unit": "mg/mL"}, {"measurement": "solubility at 24 h", "setting": "[4]; LABRAFIL M 1944 CS, 37 °C, oil or lipid", "result": "19.7 ± 0.24", "unit": "mg/mL"}, {"measurement": "solubility at 24 h", "setting": "[4]; Labrasol, 37 °C", "result": "102.2 ± 0.65", "unit": "mg/mL"}, {"measurement": "solubility at 24 h", "setting": "[4]; PEG400, 37 °C, organic solvent or mixture", "result": "98.41 ± 0.35", "unit": "mg/mL"}, {"measurement": "solubility at 24 h", "setting": "[4]; Plurol Oleique CC 497, 37 °C", "result": "15.5 ± 0.31", "unit": "mg/mL"}, {"measurement": "solubility at 24 h", "setting": "[4]; Propanediol, 37 °C, organic solvent or mixture", "result": "65.3 ± 0.91", "unit": "mg/mL"}, {"measurement": "solubility at 24 h", "setting": "[4]; Soybean oil, 37 °C, oil or lipid", "result": "2.73 ± 0.07", "unit": "mg/mL"}, {"measurement": "solubility at 24 h", "setting": "[4]; Span 80, 37 °C", "result": "13.35 ± 0.12", "unit": "mg/mL"}, {"measurement": "solubility at 24 h", "setting": "[4]; Tween 80, 37 °C", "result": "21 ± 0.45", "unit": "mg/mL"}, {"measurement": "solubility at 24 h", "setting": "[4]; isopropyl myristate (IPM), 37 °C, oil or lipid", "result": "2.43 ± 0.01", "unit": "mg/mL"}]}
{"compound": "Aprotinin", "values": [{"measurement": "effect of inhibitor on transport of HupA-NE across the cells", "setting": "[5]; then HupA-NE 1 h", "result": "restricted transport"}, {"measurement": "effect of inhibitor on Lf-HupA-NE transport", "setting": "[5]; then Lf-HupA-NE 1 h", "result": "mildly reduced"}]}
